ChEMBL document CHEMBL2021884, “Azaindenoisoquinolines as topoisomerase I inhibitors and potential anticancer agents: a systematic study of structure-activity relationships” (2012)
Calls of active or inactive are those of the source. No cut-off for these calls is given here.

Tests used:
[1] = system: OVCAR-3; experiment: Growth inhibition of human OVCAR3 cells after 48 hrs by sulforhodamine B assay; assay type: functional; conditions: OVCAR-3, 48 h
Outline: (§1)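 NCI 60-cell-line screen: cells exposed 48 h to five 10-fold dilutions starting at 100 μM (range 10−4 to 10−8 M), then stained with sulforhodamine B. Optical densities relative to control plotted against log concentration. GI50 interpolated between points above and below 50% growth. Single determinations.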

[2] = molecular target: T1, DNA topoisomerase 1 (Homo sapiens) (UniProt P11387); experiment: Inhibition of human recombinant topoisomerase 1-mediated DNA cleavage using [32P]-3'-end-labeled 117-bp DNA fragment as substrate at 0.1 to 100 uM after 20 mins by SDS-PAGE analysis
T1 sequence (whole entry): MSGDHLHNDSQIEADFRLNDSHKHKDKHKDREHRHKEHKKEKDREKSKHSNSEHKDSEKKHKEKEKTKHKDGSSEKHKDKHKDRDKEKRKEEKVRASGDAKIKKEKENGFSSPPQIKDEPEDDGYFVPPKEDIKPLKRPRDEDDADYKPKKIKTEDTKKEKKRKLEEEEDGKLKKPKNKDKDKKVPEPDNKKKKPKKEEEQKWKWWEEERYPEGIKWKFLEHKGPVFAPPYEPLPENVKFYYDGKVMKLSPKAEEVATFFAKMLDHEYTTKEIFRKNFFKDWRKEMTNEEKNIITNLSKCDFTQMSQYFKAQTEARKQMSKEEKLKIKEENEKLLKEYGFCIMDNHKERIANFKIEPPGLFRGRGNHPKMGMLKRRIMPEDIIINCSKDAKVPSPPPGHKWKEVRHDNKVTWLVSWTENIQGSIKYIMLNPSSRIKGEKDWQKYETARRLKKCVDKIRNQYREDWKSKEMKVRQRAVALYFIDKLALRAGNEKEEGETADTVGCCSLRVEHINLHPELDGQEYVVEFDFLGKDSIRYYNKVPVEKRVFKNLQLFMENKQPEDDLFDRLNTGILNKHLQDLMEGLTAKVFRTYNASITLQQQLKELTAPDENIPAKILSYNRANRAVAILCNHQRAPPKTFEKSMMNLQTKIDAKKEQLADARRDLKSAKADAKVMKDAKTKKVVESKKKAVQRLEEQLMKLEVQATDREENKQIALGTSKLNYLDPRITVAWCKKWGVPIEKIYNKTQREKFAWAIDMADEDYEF
Outline: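 Human Top1 expressed in baculovirus and purified. Substrate is a 117-bp oligonucleotide carrying the pBluescript SK(−) cleavage sites, 3′-end-labeled by Klenow fill-in with [α-32P]dGTP. Compound at 0.1, 1, 10, 100 μM; reaction stopped with 0.5% SDS (final) plus formamide loading dye.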

[3] = system: DU-145; experiment: Growth inhibition of human DU145 cells after 48 hrs by sulforhodamine B assay; assay type: functional; conditions: DU-145, 48 h; outline: as §1
[4] = system: HCT-116; experiment: Growth inhibition of human HCT116 cells after 48 hrs by sulforhodamine B assay; assay type: functional; conditions: HCT-116, 48 h; outline: as §1
[5] = system: SF-539; experiment: Growth inhibition of human SF539 cells after 48 hrs by sulforhodamine B assay; assay type: functional; conditions: SF-539, 48 h; outline: as §1
[6] = system: HOP-62; experiment: Growth inhibition of human HOP62 cells after 48 hrs by sulforhodamine B assay; assay type: functional; conditions: HOP-62, 48 h; outline: as §1
[7] = system: SN12C; experiment: Growth inhibition of human SN12C cells after 48 hrs by sulforhodamine B assay; assay type: functional; outline: as §1
[8] = system: UACC-62; experiment: Growth inhibition of human UACC62 cells after 48 hrs by sulforhodamine B assay; assay type: functional; conditions: UACC-62, 48 h; outline: as §1
[9] = system: MCF7; experiment: Growth inhibition of human MCF7 cells after 48 hrs by sulforhodamine B assay; assay type: functional; conditions: MCF7, 48 h; outline: as §1
[10] = system: SF-539; experiment: Growth inhibition of human SF539 cells at 10 uM after 48 hrs by sulforhodamine B assay; assay type: functional, cell-based
Outline: (§2)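 NCI screen single-concentration test at 10 μM, 48 h exposure, sulforhodamine B staining. Optical density read relative to untreated control. Used as initial testing to decide whether multi-dose GI50 testing was warranted.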

[11] = system: OVCAR-3; experiment: Growth inhibition of human OVCAR3 cells at 10 uM after 48 hrs by sulforhodamine B assay; assay type: functional, cell-based; outline: as §2
[12] = system: DU-145; experiment: Growth inhibition of human DU145 cells at 10 uM after 48 hrs by sulforhodamine B assay; assay type: functional, cell-based; outline: as §2
[13] = system: MCF7; experiment: Growth inhibition of human MCF7 cells at 10 uM after 48 hrs by sulforhodamine B assay; assay type: functional, cell-based; outline: as §2
[14] = system: HOP-62; experiment: Growth inhibition of human HOP62 cells at 10 uM after 48 hrs by sulforhodamine B assay; assay type: functional, cell-based; outline: as §2
[15] = system: UACC-62; experiment: Growth inhibition of human UACC62 cells at 10 uM after 48 hrs by sulforhodamine B assay; assay type: functional, cell-based; outline: as §2
[16] = system: HCT-116; experiment: Growth inhibition of human HCT116 cells at 10 uM after 48 hrs by sulforhodamine B assay; assay type: functional, cell-based; outline: as §2
[17] = system: SN12C; experiment: Growth inhibition of human SN12C cells at 10 uM after 48 hrs by sulforhodamine B assay; assay type: functional, cell-based; outline: as §2
[18] = molecular target: T1, DNA topoisomerase 1 (Homo sapiens); experiment: Inhibition of human recombinant topoisomerase 1-mediated DNA cleavage using [32P]-3'-end-labeled 117-bp DNA fragment as substrate at 100 uM after 20 mins by SDS-PAGE analysis
Outline: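 Human recombinant Top1 purified from baculovirus. Substrate: 117-bp oligonucleotide 3′-end-labeled by Klenow fill-in with [α-32P]dGTP, ~2 nM. Compounds tested at 0.1–100 μM. Stopped with 0.5% SDS plus formamide loading dye. Cleavage sites scored on gel.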

Structure (SMILES)	GI50 [1] [nM]	inhibition [2]	GI50 [3] [nM]	GI50 [4] [nM]	GI50 [9] [nM]	inhibition [18]	GI50 [5] [nM]	GI50 [6] [nM]	GI50 [7] [nM]	GI50 [8] [nM]	growth inhibition (GI) [10]	growth inhibition (GI) [11]	growth inhibition (GI) [12]	growth inhibition (GI) [13]	growth inhibition (GI) [14]	growth inhibition (GI) [15]	growth inhibition (GI) [16]	growth inhibition (GI) [17]
COc1cc2c3c(n(CCCN(C)C)c(=O)c2cc1OC)-c1cccnc1C3=O		Active									Active	Active	Active	Active	Active	Active	Active	Active
COc1ccc2c(n1)C(=O)c1c-2n(CCCN(C)C)c(=O)c2cc(OC)c(OC)cc12		Active									Active	Active	Active	Active	Active	Active	Active	Active
COc1cc2c3c(n(CCCN4CCOCC4)c(=O)c2cc1OC)-c1ccncc1C3=O	12000	Active	7600	390	1900		> 100000	5000	5900	85000								
COc1ccc2c(n1)C(=O)c1c-2n(CCCN2CCOCC2)c(=O)c2cc(OC)c(OC)cc12		Active									Active	Active	Active	Active	Active		Active	Active
COc1cnc2c(c1)C(=O)c1c-2n(CCCN2CCOCC2)c(=O)c2ccccc12	6300	Active	3600	2500	600		3500	4100	2600	1700								
COc1cc2c3c(n(CCCN4CCOCC4)c(=O)c2cc1OC)-c1cnccc1C3=O	24000	Active	24000	2500	4100		40000	6500	16000	48000								
COc1cc2c3c(n(C)c(=O)c2cc1OC)-c1cc2c(cc1C3=O)OCO2			4800		1900	Active	1700	2800	26000	560								
COc1cc2c3c(n(CCCN(C)C)c(=O)c2cc1OC)-c1ncccc1C3=O	3600	Active	1700	1600	440		4100	3400	3200	13000								
COc1cc2c3c(n(CCCN(C)C)c(=O)c2cc1OC)-c1cnccc1C3=O		Active									Active	Active	Active	Active	Active	Active		Active
COc1cc2c3c(n(CCCN(C)C)c(=O)c2cc1OC)-c1ccncc1C3=O	7400	Active	2900	620	3900		12000	6500	8500	> 100000								
CC[C@@]1(O)C(=O)OCc2c1cc1n(c2=O)Cc2cc3ccccc3nc2-1 [CAMPTOTHECIN]					13													

The remaining compounds from weak to strong by GI50 [3], led by results:

GI50 [1] [nM]	inhibition [2]	GI50 [3] [nM]	GI50 [4] [nM]	GI50 [9] [nM]	inhibition [18]	Structure (SMILES)	GI50 [5] [nM]	GI50 [6] [nM]	GI50 [7] [nM]	GI50 [8] [nM]	growth inhibition (GI) [10]	growth inhibition (GI) [11]	growth inhibition (GI) [12]	growth inhibition (GI) [13]	growth inhibition (GI) [14]	growth inhibition (GI) [15]	growth inhibition (GI) [16]	growth inhibition (GI) [17]
2900	Active	880	1500	130		COc1cnc2c(c1)C(=O)c1c-2n(CCCN(C)C)c(=O)c2cc(OC)c(OC)cc12	1100	920	3600	3900								
310	Active	340	330	100		COc1cnc2c(c1)C(=O)c1c-2n(CCCN2CCOCC2)c(=O)c2cc(OC)c(OC)cc12	270	240	340	220								
370	Active	310	220	52		COc1cc2c3c(n(CCCN4CCOCC4)c(=O)c2cc1OC)-c1ncccc1C3=O		300	520	100								
940	Active	300	340	210		COc1cnc2c(c1)C(=O)c1c-2n(CCCN(C)C)c(=O)c2ccccc12	570	300	260	540								
140	Active	51	74	24		COc1cnc2c(c1)C(=O)c1c-2n(CCCN(C)C)c(=O)c2cc([N+](=O)[O-])ccc12	78	54	57	52								
110	Active	40	50	20		COc1cnc2c(c1)C(=O)c1c-2n(CCCN2CCOCC2)c(=O)c2cc([N+](=O)[O-])ccc12	35	51	43	40								
